# Substitutions are numbered along the chain they refer to. Active and inactive are the calls of the source. The calls are words filed in the database; no cut-off is given here.
# Assays:
# Leishmania donovani [1] = assay: Antimicrobial activity against wild type Leishmania donovani AG83 transfected with drug-resistant Leishmania donovani LdDR50 topoisomerase 1 F270Lmutant in large subunit assessed as inhibition of parasite growth at 20 uM after 24 hrs by MTT assay; assay type: functional; settings: AG83, 24 h
# Outline: (§1)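 WT promastigotes transfected by electroporation with mutant large-subunit (pXG-HYG, hygromycin selection) and/or small-subunit (pXG-GFP2+, G418 selection) topoisomerase I genes. Grown with DIM 1–20 μM for 24 h; MTT read-out, growth as % of optical density of untreated WT parasites.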
# Leishmania donovani [2] = assay: Ratio of KD for drug-resistant Leishmania donovani LdDR50 topoisomerase 1b to KD for wild type Leishmania donovani AG83 topoisomerase 1b
# Leishmania donovani [3] = assay: Ratio of antimicrobial activity against drug-resistant Leishmania donovani LdDR50 to antimicrobial activity against wild type Leishmania donovani AG83; assay type: functional
# Outline: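 Cells washed twice in PBS, MTT added for 4 h, acidified isopropanol stop for 20 min at room temperature, A570 read. Growth expressed as % of untreated WT OD; three experiments.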
# Leishmania donovani [4] = assay: Antimicrobial activity against wild type Leishmania donovani AG83 transfected with drug-resistant Leishmania donovani LdDR50 topoisomerase 1 F270L, K430N mutant in large subunit assessed as inhibition of parasite growth at 20 uM after 24 hrs by MTT assay; assay type: functional; settings: AG83, 24 h; outline: as §1
# [5] = test system: T1, DNA topoisomerase I (Leishmania donovani (strain BPK282A1)), E9BRC0 [K430N]; assay: Effect on recombinant drug-resistant Leishmania donovani LdDR50 topoisomerase 1b large subunit K430N mutant-mediated cleavage of 25-mer duplex oligonucleotide at 20 uM after 30 mins by PAGE analysis
# T1 sequence (whole entry): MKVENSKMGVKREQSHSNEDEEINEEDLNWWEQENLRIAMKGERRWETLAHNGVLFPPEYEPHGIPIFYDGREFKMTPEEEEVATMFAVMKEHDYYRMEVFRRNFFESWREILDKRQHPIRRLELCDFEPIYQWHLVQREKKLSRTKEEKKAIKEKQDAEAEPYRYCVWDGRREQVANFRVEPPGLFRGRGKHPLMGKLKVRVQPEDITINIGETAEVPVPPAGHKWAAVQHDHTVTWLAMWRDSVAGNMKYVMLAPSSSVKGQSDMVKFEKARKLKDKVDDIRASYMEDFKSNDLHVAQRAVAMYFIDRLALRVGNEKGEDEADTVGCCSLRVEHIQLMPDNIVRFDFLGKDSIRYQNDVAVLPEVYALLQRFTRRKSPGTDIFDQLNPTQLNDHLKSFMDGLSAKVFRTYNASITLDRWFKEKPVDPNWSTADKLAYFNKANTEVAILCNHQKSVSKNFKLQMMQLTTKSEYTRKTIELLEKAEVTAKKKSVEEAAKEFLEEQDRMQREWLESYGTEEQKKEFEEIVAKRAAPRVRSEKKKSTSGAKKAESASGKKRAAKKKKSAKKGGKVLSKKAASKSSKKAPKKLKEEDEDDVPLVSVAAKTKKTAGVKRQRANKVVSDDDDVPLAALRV
# Outline: (§2)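 5′-32P-labelled 25-mer duplex (10 nM) incubated with reconstituted mutant enzyme (0.2 μM, 20-fold molar excess) and DIM 5–20 μM for 30 min (Methods 37°C; legend 23°C). Stopped with SDS, trypsin-treated, resolved on 12% denaturing polyacrylamide-urea gel; cleaved 12-mer detected by autoradiography.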
# Leishmania donovani [6] = assay: Antimicrobial activity against wild type Leishmania donovani AG83 transfected with drug-resistant Leishmania donovani LdDR50 topoisomerase 1 wild type large subunit and N184S mutant in small subunit assessed as inhibition of parasite growth at 20 uM after 24 hrs by MTT assay; assay type: functional; settings: AG83, 24 h; outline: as §1
# [7] = test system: T2, Leishmania donovani [K430N]; assay: Inhibition of recombinant drug-resistant Leishmania donovani LdDR50 topoisomerase 1b wild type small subunit and large subunit K430N mutant-mediated relaxation of supercoiled pBluescript SK(+) DNA at up to 50 uM after 30 mins using ethidium bromide staining
# T2 sequence (whole entry): T1 sequence (whole entry)
# Outline: (§3)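 Reconstituted recombinant enzyme (30 fmol) with 90 fmol supercoiled pBluescript SK(+) DNA (3:1 DNA:enzyme), 30 min at 37°C with DIM (1–50 μM for fully mutant enzyme; 10 μM for single-site mutants); 4% DMSO vehicle control. Products on 1% agarose, ethidium bromide (0.5 μg/ml) stained; supercoiled monomer band quantified.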
# [8] = test system: T3, Leishmania donovani [F270L]; assay: Inhibition of recombinant drug-resistant Leishmania donovani LdDR50 topoisomerase 1b wild type small subunit and large subunit F270L mutant-mediated relaxation of supercoiled pBluescript SK(+) DNA at up to 50 uM after 30 mins using ethidium bromide staining; outline: as §3
# T3 sequence (whole entry): T1 sequence (whole entry) with F270L, N430K
# Leishmania donovani [9] = assay: Antimicrobial activity against wild type Leishmania donovani AG83 transfected with drug-resistant Leishmania donovani LdDR50 topoisomerase 1 K430N mutant in large subunit and N184S mutant in small subunit assessed as inhibition of parasite growth at 20 uM after 24 hrs by MTT assay; assay type: functional; settings: AG83, 24 h; outline: as §1
# [10] = Binding affinity to recombinant wild type Leishmania donovani AG83 topoisomerase 1b after 24 hrs by equilibrium dialysis method
# [11] = test system: T4, DNA topoisomerase I (Leishmania donovani (strain BPK282A1)), E9BRC0 [F270L]; assay: Effect on recombinant drug-resistant Leishmania donovani LdDR50 topoisomerase 1b large subunit F270L mutant-mediated cleavage of 25-mer duplex oligonucleotide at 20 uM after 30 mins by PAGE analysis; outline: as §2
# T4 sequence (whole entry): T1 sequence (whole entry) with F270L, N430K
# Leishmania donovani [12] = assay: Effect on recombinant wild type Leishmania donovani AG83 topoisomerase 1b-mediated cleavage of 25-mer duplex oligonucleotide at 20 uM after 30 mins by PAGE analysis
# Outline: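 The 5′-32P-labelled 25-mer duplex (10 nM) was incubated with 0.2 μM reconstituted WT His-tagged enzyme, a 20-fold molar enzyme excess. DIM was 0 or 5–20 μM, for 30 min. Reactions were stopped with SDS, trypsinised, and run on 12% denaturing polyacrylamide-urea gel with autoradiography. Read-out was the 12-mer cleaved product.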
# [13] = Binding affinity to Leishmania donovani large subunit of topoisomerase 1b
smiles,measurement,setting,value
c1ccc2c(Cc3c[nH]c4ccccc34)c[nH]c2c1 [ARUNDINE],inhibition at 20 µM,Leishmania donovani [1],34%
same,Ratio,Leishmania donovani [2],25000
same,Ratio,Leishmania donovani [3],42
same,inhibition at 20 µM,Leishmania donovani [4],34%
same,Activity,[5],Active
same,inhibition at 20 µM,Leishmania donovani [6],91%
same,inhibition,[7],Active
same,inhibition,[8],inactive
same,inhibition at 20 µM,Leishmania donovani [9],86%
same,Kd,[10],9.7 nM
same,Activity,[11],inactive
same,Activity,Leishmania donovani [12],Active
same,Kd,[13],428 nM

# From ChEMBL document CHEMBL1687733, “Topoisomerase I gene mutations at F270 in the large subunit and N184 in the small subunit contribute to the resistance mechanism of the unicellular parasite Leishmania donovani towards 3,3'-diindolylmethane” (Antimicrob Agents Chemother, 2009)
